SMARCA2 act – SMARCA2 (BRM) function activators, primary screen, cell-based, luminescence, high throughput. MG213 cells, MMTV-luciferase reporter, dexamethasone, overnight. activation, % at 9.1 µM. 370,000 compounds, 1% hits; in the data active = activation above about 7.8%;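 also: 0% = vehicle wells and 100% = reference activator wells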
AHR activator – AHR activators, primary screen, cell-based, luminescence, luciferase reporter, human; AID 2796, 2010; activation, % at 5 µM; AHR-responsive luciferase reporter cells; Aryl hydrocarbon receptor (Homo sapiens), P35869; 320,000 compounds, 2.5% hits; in the data active = activation above about 47%;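 also: 0% = vehicle wells and 100% = reference agonist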
SR-BI DiI inh – inhibitors of SR-BI mediated HDL lipid uptake, primary screen, ldlA[mSR-BI] cells, fluorescence, single point; ldlA[mSR-BI] CHO cells, DiI-HDL uptake fluorescence, 3 h; 320,000 compounds, 0.96% hits; inhibition, % at 12.5 µM; AID 488896, 2010; Scavenger receptor class B member 1 (Mus musculus), Q61009;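 active = mean replicate inhibition of at least 70% and a set share of replicates each scoring 70 or more; inconclusive = meets just one of the two criteria; inactive = fails both criteria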;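 also: 0% = median of neutral control wells and 100% = median of positive control wells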
SR-BI uptake up – activators of SR-BI mediated DiI-HDL uptake, primary screen, ldlA[mSR-BI] CHO cells, DiI fluorescence | 3 h; 100 = double the neutral-control signal | activation, % at 12.5 µM | 320,000 compounds, 0.096% hits;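 active = mean replicate activation of at least 60% and every replicate at or above 60%; inconclusive = mean or all-replicate condition met, but not both; inactive = mean below 60% and not all replicates reaching 60%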;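 also: 0% = median plate neutral-control signal and 100% = twice that signal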
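Material: SR-BI-overexpressing, LDLR-lacking CHO cells; schedule: compound exposure 3 h, 37 °C; reagent: DiI-labelled HDL at 10 µg/mL final; technique: bottom-read fluorescence, 550/595 nm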
CR mimetic SO – reduction of superoxide in aged yeast, primary screen, HTS; S. cerevisiae aged cells, superoxide DHE fluorescence; active compounds read low; superoxide response (% of plate mean), % at 10 µM; 330,000 compounds, 0.18% hits; AID 2690, 2010;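 active = superoxide response under a set limit, about three screen SD below normal, cut at about 65% in these data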;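 also: yeast aged for seven days with compound at 30 °C before DHE staining; 100% = average MFI of all compound-treated wells on the plate with controls excluded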
Lipid droplet – inhibitors of hepatocyte lipid droplet formation, primary screen, imaging, high-throughput imaging, BODIPY stain. 240,000 compounds, 0.4% hits. inhibition, % at 6.5 µM. AML12 mouse hepatocytes, oleate lipid droplets;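 active = lipid droplet intensity inhibited by at least 50%, with more than 500 cells counted; inconclusive = wells with under 300 cells, treated as cytotoxic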
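Material – mouse AML12 hepatocyte cell line, fixed after treatment · Compound dosing – one dose, 6.5 µM compound · Times – compound with oleate, overnight · Measured by – Image-based BODIPY and DAPI two-channel analysis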
AHR act cf – AHR activators, confirmation, cell-based, luminescence, luciferase reporter, human | shares compounds with AHR activator | human cells, AHR-responsive luciferase reporter | activation, % at 9 µM | 2,300 compounds, 87% hits; in the data active = activation above about 49%;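 also: HepG2 hepatoma cells carrying a DRE-driven firefly luciferase reporter; 0% = vehicle wells and 100% = reference agonist wells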
PXR counter – human PXR activators, counter-screen for AHR activator project, cell-based, luciferase luminescence. shares compounds with AHR activator. cell-based PXR reporter. activation, % at 11.6 µM. 2,300 compounds, 88% hits. AID 434939, 2010; in the data active = activation above about 11%;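 also: human hepatoma DPX-2 cells expressing full-length human PXR; 0% = DMSO and 100% = reference agonist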
Target sequence (O75469 whole entry, looked up): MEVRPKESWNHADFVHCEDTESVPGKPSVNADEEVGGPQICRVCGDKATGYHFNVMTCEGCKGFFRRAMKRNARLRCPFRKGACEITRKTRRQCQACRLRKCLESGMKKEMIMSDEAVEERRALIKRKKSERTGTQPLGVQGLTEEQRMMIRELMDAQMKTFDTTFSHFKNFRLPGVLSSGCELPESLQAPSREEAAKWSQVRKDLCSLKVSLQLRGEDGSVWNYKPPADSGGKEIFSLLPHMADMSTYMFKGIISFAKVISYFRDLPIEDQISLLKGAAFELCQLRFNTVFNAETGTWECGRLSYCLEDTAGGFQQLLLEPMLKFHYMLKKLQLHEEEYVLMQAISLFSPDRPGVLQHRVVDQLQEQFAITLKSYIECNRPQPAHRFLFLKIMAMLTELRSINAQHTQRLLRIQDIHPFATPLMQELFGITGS
Active calls of the source: *; u = inconclusive; x = no result shown. Compounds with a hit are over-represented: about 4.3% of the library has one in this group of screens.

SMILES	SMARCA2 act	AHR activator	SR-BI DiI inh	SR-BI uptake up	CR mimetic SO	Lipid droplet	AHR act cf	PXR counter
S=C1NCCOc2ccccc21	-2.8	x	x	x	x	x	x	x
COc1ccc(CCNc2nc(-c3ccccn3)cs2)cc1OC	-4.4	84.9*	x	x	88.6	-3.1	80.4*	26.9*
COc1cccc(C#Cc2c(C=O)n(C)c3ccccc23)c1	0.5	110.4*	57.0	-57.0	93.8	x	130.4*	43.2*
O=C(Nc1cc(-c2nc3ncccc3o2)ccc1Cl)c1cccs1	3.0	133.7*	21.8	-21.8	90.3	8.8	97.5*	47.0*
Cc1cccc(OCC(O)Cn2c(=N)n(Cc3ccccc3)c3ccccc32)c1 (stereo unspecified)	-5.9	7.1	9.3	-9.3	91.6	-6.2	x	x
CCC(=O)Nc1nc(-c2ccccc2)ns1	6.6	102.3*	38.3	-38.3	108.7	-0.5	84.4*	32.3*
Cc1ccc2nc3c(c(N)c2c1)CCN3C	6.7	31.2	-5.6	5.6	111.2	-12.8	x	x
O=C(Nc1nc2c(Cl)cccc2s1)c1ccc(Br)o1	0.8	102.1*	5.0	-5.0	117.2	-24.4	105.5*	66.6*
CC(C)c1ccc(NC(=O)N2CCc3ccccc3C2)cc1	4.3	114.0*	22.1	-22.1	94.3	-30.1	96.2*	92.7*
N#C/C(=C\c1ccc(N2CCCCC2)o1)C(=O)Nc1cccc(Br)c1	0.4	99.6*	98.7*	-98.6	86.3	4.4	72.0*	13.4*
O=C(NCCCn1ccnc1)c1cc(-c2cccs2)on1	0.2	142.6*	-1.4	1.4	84.2	x	457.6*	46.1*
O=C(NC(=S)Nc1ccccc1N1CCCC1)c1cccc(F)c1	-2.4	80.1*	24.3	-24.3	96.9	-23.8	90.6*	43.1*
COc1ccccc1-c1noc(-c2cccs2)n1	2.4	85.5*	-2.9	2.9	118.7	x	144.1*	17.5*
Clc1ccc(-c2csc(NCC3CCCO3)n2)cc1 (stereo unspecified)	-1.0	x	x	x	x	x	x	x
CSc1nc2[nH]c3c(c2c2nnnn12)CCCC3	1.0	115.6*	-7.4	7.4	92.8	-10.6	106.9*	44.3*
Cc1n[nH]c(C)c1N=Nc1ccc(Br)cc1	3.2	131.7*	21.3	-21.3	106.7	-2.2	123.1*	20.2*
CCCCCCCCN1C(=O)[C@@H](CC(=O)N2CCN(C(=O)C3CC3)CC2)C[C@@]2(C(=O)OC)C1=C[C@H](C(C)(C)C)O[C@@H]2C	-2.8	x	x	x	x	x	x	x
CN(C)C(=O)C[C@H]1C[C@@H]2c3cc(NC(=O)NC4CCCC4)ccc3O[C@@H]2[C@@H](CO)O1	-2.0	x	x	x	x	x	x	x
Brc1ccc(CN2CCCc3nc(-c4ccccc4)ccc32)cc1	-2.3	x	x	x	x	x	x	x
COc1ccc(C(=O)Nc2cc(OC)c(NC(=O)c3ccco3)cc2OC)cc1	0.9	82.3*	68.5	-68.5	129.5	8.9	110.0*	x
CCCCOCCCNC(=O)C[C@@H]1C[C@]2(C(=O)OCC)CCC3=C2N(CCC3)C1=O	-1.4	x	x	x	x	x	x	x
Fc1ccc2nc(Nc3nc4cc5c(cc4s3)OCCO5)sc2c1	6.4	103.0*	-0.6	0.6	114.2	6.1	51.7*	-6.3
CCOC(=O)c1c(C)[nH]c(C)c1C(=O)CSc1nc2ccccc2n1CCC#N	-3.5	99.3*	8.5	-8.5	95.0	-1.1	4.7	78.6*
CCSc1ncc(/C=N/Nc2ccc([N+](=O)[O-])cc2)n1C	3.3	-7.0	66.1	-66.1	85.7	x	x	x
OC(c1ccccc1)(c1ccccc1)C1CCN(CCCOc2cccc(C(F)(F)F)c2)CC1	-9.2	x	x	x	x	x	x	x
SMILES	SMARCA2 act	AHR activator	SR-BI DiI inh	SR-BI uptake up	CR mimetic SO	Lipid droplet	AHR act cf	PXR counter
CC[C@@]1(c2cccc(Cl)c2)C(=O)N(C(=O)OC(C)C)N1C(=O)OC(C)C	-2.0	x	x	x	x	x	x	x
CN1C(=O)c2cccc(NC(=O)Cc3ccccc3)c2C1=O	0.3	156.4*	0.4	-0.4	82.3	x	51.1*	14.1*
COC(=O)[C@]12CCCCC=C1N(Cc1ccc(OC)cc1)C(=O)[C@@H]2CC(=O)NCCCCc1ccccc1	-0.3	x	x	x	x	x	x	x
Fc1ccc(-c2csc(Nc3ccccn3)n2)cc1	0.4	82.5*	-1.8	1.8	104.8	5.2	107.2*	18.0*
COc1ccc(C2(CNC(=O)c3ccc(OC)c([N+](=O)[O-])c3)CCCCC2)cc1OC	-1.5	13.0	-5.0	5.0	103.0	-11.2	x	x
Cn1c(NC(=O)/C=C/c2ccc(Cl)c(Cl)c2)cc(=O)n(C)c1=O	-2.0	22.2	1.8	-1.8	101.0	10.7	x	x
CC(=O)Nc1nc(C)c(C(C)=O)s1	5.5	-3.9	33.8	-33.8	106.5	-4.1	x	x
O=C(CSc1ncn[nH]1)Nc1nc(-c2ccccc2)ns1	-0.8	28.7	-12.8	12.8	108.0	0.1	x	x
COC(=O)C1CN(C2CCCC2)CCS(=O)(=O)N1Cc1cn(Cc2ccc(F)cc2)nn1 (stereo unspecified)	2.9	x	x	x	x	x	x	x
Cc1cccc(NC(=O)c2sc3nc(N)c(C#N)cc3c2N)c1	3.0	111.5*	8.7	-8.8	105.0	11.6	60.9*	28.7*
COc1ccccc1-c1nnc(NC(C)=O)s1	6.4	81.9*	2.1	-2.1	90.9	x	59.3*	x
Cc1ccc(C(=O)N/N=C\C=C\c2ccc(Br)cc2)cn1	-0.9	8.0	12.7	-12.7	99.0	-1.6	x	x
Cc1cc(-c2nc3ccccc3o2)c2ccccc2n1	0.9	104.6*	7.8	-7.8	112.7	x	134.7*	10.6*
O=C(NC1CCCC1)[C@@H]1CCCN1C(=O)[C@@H](NS(=O)(=O)c1ccc(F)cc1F)c1ccccc1	-3.8	x	x	x	x	x	x	x
O=C(NNC(=O)c1ccccc1-n1cccc1)c1ccccc1	-0.2	80.6*	-12.6	12.6	93.9	x	93.1*	12.2*
CCOc1ccc2nc(NC(=O)C3CCCO3)sc2c1 (stereo unspecified)	6.1	12.4	16.9	-16.9	96.1	3.1	x	x
CCCCCCn1cc(CN2CC=CS2(=O)=O)nn1	-5.4	x	x	x	x	x	x	x
